Assay results taken from ChEMBL document CHEMBL5321217, “Identification of pyrrolo[3',4':3,4]cyclohepta[1,2-d][1,2]oxazoles as promising new candidates for the treatment of lymphomas” (Eur J Med Chem, 2023).
Calls of active or inactive are those of the source. No cut-off for these calls is given here.

Experiments:
Tubulin (Homo sapiens) [1] = target: T1, Tubulin (Homo sapiens) (UniProt P68371+Q9H4B7+P0DPH7+P68366+Q13509+Q71U36+P04350+Q3ZCM7+P07437+P68363+Q9BQE3+Q6PEY2+Q13885+Q9BVA1+Q9BUF5); assay: Inhibition of [3H]colchicine binding to tubulin (unknown origin) at 25 uM relative to control; format: protein-complex assay
In short: (§1)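 Colchicine-site competition: 0.5 μM tubulin with 5.0 μM [3H]colchicine and inhibitor at 5.0 μM, or 25 μM where stated.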

VL51 [2] = assay: Induction of mitochondrial membrane potential depolarization in human VL51 cells at 0.5 to 1 uM measured after 24 hrs by JC-1 fluorescent dye based flow cytometry analysis; format: functional, cell-based; details: dose 0.5-1 µM
In short: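 VL51 cells treated 24 h at 0.5 and 1.0 μM, labelled with JC-1, analysed by flow cytometry in FL1 and FL2 channels.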

VL51 [3] = assay: Induction of cell cycle arrest in human VL51 cells assessed as accumulation of cells at G2/M phase at 5 uM incubated for 24 hrs by PI staining based flow cytometry analysis; format: functional
In short: (§2)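 Seeding in 6-well plates, 2 mL medium: A549 5×10^4, CCRF-CEM 2.5×10^5, VL51 2.0×10^5. 24 h treatment, A549 detached with trypsin-EDTA. Cells fixed in 70% ice-cold ethanol, PI-labelled, analysed by flow cytometry. Mean of two independent experiments.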

Tubulin (Homo sapiens) [4] = target: T1, Tubulin (Homo sapiens); assay: Inhibition of [3H]colchicine binding to tubulin (unknown origin) at 5 uM relative to control; format: protein-complex assay; in short: as §1
CCRF-CEM = assay: Induction of cell cycle arrest in human CCRF-CEM cells assessed as accumulation of cells at G2/M phase at 10 uM incubated for 24 hrs by PI staining based flow cytometry analysis; format: functional; in short: as §2
[5] = Cytotoxicity against PHA-induced human PBL cells assessed as inhibition of cell growth measured after 72 hrs by MTT assay; format: toxicity, cell-based; details: PHA-induced human peripheral blood lymphocytes (PBL)
[6] = Cytotoxicity against resting human PBL cells assessed as inhibition of cell growth measured after 72 hrs by MTT assay; format: toxicity, cell-based; details: resting human peripheral blood lymphocytes (PBL)
Tubulin = assay: Inhibition of tubulin assembly (unknown origin); format: protein-complex assay, Homo sapiens
VL51 [7] = assay: Induction of cell cycle arrest in human VL51 cells assessed as increase in mitotic cells at 0.5 to 1 uM incubated for 24 hrs by PI staining based flow cytometry analysis; format: functional; details: dose 0.5-1 µM
A549 = assay: Induction of cell cycle arrest in human A549 cells assessed as accumulation of cells at G2/M phase at 5 uM incubated for 24 hrs by PI staining based flow cytometry analysis; format: functional; in short: as §2

Row | inhibition (Tubulin (Homo sapiens) [1]) [%] | inhibition (Tubulin (Homo sapiens) [4]) [%] | IC50 (Tubulin) [µM] | Compound | Activity (VL51 [2]) | Activity (VL51 [3]) | Activity (CCRF-CEM) | IC50 at 72 h [5] [µM] | IC50 at 72 h [6] [µM] | Activity (VL51 [7]) | Activity (A549)
1 | 19 | 1.8 | 1.1 | COc1ccc(Cn2cc3c(c2-c2ccccc2)CCCc2cnoc2-3)cc1 | inactive | Active | Active | > 10 | > 10 | inactive | Active
2 | – | 7.7 | 4.6 | COc1ccc(Cn2cc3c(c2-c2ccc(OC)cc2)CCCc2cnoc2-3)cc1 | – | – | – | – | – | – | –
